Reference: article PMC11040708 (JACS Au, 2024)

Biological target: N-HSP90α WT (Homo sapiens, UniProt P07900)
Experiment: SPR kinetics, two-state reaction model, amine-coupled protein
Assay type: binding
In short: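 Protein was pre-incubated with a 100-fold excess of a reference ATP-site inhibitor, diluted to 20 μg/mL in acetate pH 4.50, and amine-coupled to a CM5 chip (~4000 RU). Compounds came from 10 mM DMSO stock as 2-fold series in HEPES/Tween 20 buffer at 30 μL/min, with 120 s contact and 200–600 s dissociation. Solvent-corrected, double-referenced data were fitted with mass transport.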

O=c1cc(-c2ccc(O)c(O)c2)oc2cc(O[C@@H]3O[C@H](CO)[C@@H](O)[C@H](O)[C@H]3O)cc(O)c12 [compound 5]
Kd: 6.06 µM
